In ChEMBL document CHEMBL1811814, “Synthesis and evaluation of indole, pyrazole, chromone and pyrimidine based conjugates for tumor growth inhibitory activities--development of highly efficacious cytotoxic agents” (Eur J Med Chem, 2010):

Key:
Assay type in all cases: functional
HCT-116 = test: Growth inhibition of human HCT116 cells
HT-29 = test: Growth inhibition of human HT-29 cells
SF-268 = test: Growth inhibition of human SF268 cells
U-251 [1] = test: Growth inhibition of human U251 cells
Malme-3M = test: Growth inhibition of human MALME-3M cells
M14 = test: Growth inhibition of human M14 cells
MDA-MB-435 = test: Growth inhibition of human MDA-MB-435 cells
SK-MEL-2 = test: Growth inhibition of human SK-MEL-2 cells
UACC-62 = test: Growth inhibition of human UACC62 cells
OVCAR-5 [2] = test: Growth inhibition of human OVCAR5 cells
SK-OV-3 = test: Growth inhibition of human SKOV3 cells
786-0 = test: Growth inhibition of human 786-0 cells
A498 [3] = test: Growth inhibition of human A498 cells
ACHN [4] = test: Growth inhibition of human ACHN cells
UO-31 = test: Growth inhibition of human UO31 cells
PC-3 [5] = test: Growth inhibition of human PC3 cells
DU-145 = test: Growth inhibition of human DU145 cells
BT-549 [6] = test: Growth inhibition of human BT549 cells
T47D = test: Growth inhibition of human T47D cells
CCRF-CEM [7] = test: Growth inhibition of human CCRF-CEM cells assessed tumor cell growth at 10^-5 M; parameters: scale not given: the % may be the effect or the level left
Outline: (§1)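 NCI 60-human-tumor-cell-line panel screen. Each compound was tested at a single concentration of 10^-5 M, and percent growth of tumor cells was recorded for each cell line. Growth inhibition was expressed from these percent-growth values.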

HL-60(TB) [8] = test: Growth inhibition of human HL-60(TB) cells assessed tumor cell growth at 10^-5 M; parameters: scale not given: the % may be the effect or the level left
Outline: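 HL-60(TB), part of the 60-line panel, tested at a single concentration of 10^-5 M. The read-out is percent tumor cell growth relative to untreated growth.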

[9] = Growth inhibition of human […] cells assessed tumor cell growth at 10^-5 M; parameters: scale not given: the % may be the effect or the level left; outline: as §1
HOP-62 = test: Growth inhibition of human HOP62 cells assessed tumor cell growth at 10^-5 M; parameters: scale not given: the % may be the effect or the level left; outline: as §1
HOP-92 = test: Growth inhibition of human HOP92 cells assessed tumor cell growth at 10^-5 M; parameters: scale not given: the % may be the effect or the level left; outline: as §1
NCI-H226 [10] = test: Growth inhibition of human NCI-H226 cells assessed tumor cell growth at 10^-5 M; parameters: scale not given: the % may be the effect or the level left; outline: as §1
NCI-H322M = test: Growth inhibition of human NCI-H322M cells assessed tumor cell growth at 10^-5 M; parameters: scale not given: the % may be the effect or the level left; outline: as §1
NCI-H522 = test: Growth inhibition of human NCI-H522 cells assessed tumor cell growth at 10^-5 M; parameters: scale not given: the % may be the effect or the level left; outline: as §1
COLO 205 = test: Growth inhibition of human COLO205 cells assessed tumor cell growth at 10^-5 M; parameters: scale not given: the % may be the effect or the level left; outline: as §1
HCT-15 = test: Growth inhibition of human HCT15 cells assessed tumor cell growth at 10^-5 M; parameters: scale not given: the % may be the effect or the level left; outline: as §1
SF-539 = test: Growth inhibition of human SF539 cells assessed tumor cell growth at 10^-5 M; parameters: scale not given: the % may be the effect or the level left; outline: as §1
SNB-75 = test: Growth inhibition of human SNB75 cells assessed tumor cell growth at 10^-5 M; parameters: scale not given: the % may be the effect or the level left
Outline: (§2)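 Single-dose screen at 10^-5 M across the 60 human tumor cell line panel, run to NCI standards. The value is the percent growth of each cell line in the presence of compound. Compounds active at this dose moved on to five-concentration testing (10^-4 to 10^-8 M).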

U-251 [11] = test: Growth inhibition of human U251 cells assessed tumor cell growth at 10^-5 M; parameters: scale not given: the % may be the effect or the level left; outline: as §2
SK-MEL-5 = test: Growth inhibition of human SK-MEL-5 cells assessed tumor cell growth at 10^-5 M; parameters: scale not given: the % may be the effect or the level left; outline: as §1
UACC-257 = test: Growth inhibition of human UACC257 cells assessed tumor cell growth at 10^-5 M; parameters: scale not given: the % may be the effect or the level left; outline: as §2
OVCAR-3 = test: Growth inhibition of human OVCAR3 cells assessed tumor cell growth at 10^-5 M; parameters: scale not given: the % may be the effect or the level left; outline: as §1
OVCAR-4 = test: Growth inhibition of human OVCAR4 cells assessed tumor cell growth at 10^-5 M; parameters: scale not given: the % may be the effect or the level left; outline: as §1
OVCAR-5 [12] = test: Growth inhibition of human OVCAR5 cells assessed tumor cell growth at 10^-5 M; parameters: scale not given: the % may be the effect or the level left; outline: as §1
OVCAR-8 = test: Growth inhibition of human OVCAR8 cells assessed tumor cell growth at 10^-5 M; parameters: scale not given: the % may be the effect or the level left; outline: as §1
A498 [13] = test: Growth inhibition of human A498 cells assessed tumor cell growth at 10^-5 M; parameters: scale not given: the % may be the effect or the level left; outline: as §1
ACHN [14] = test: Growth inhibition of human ACHN cells assessed tumor cell growth at 10^-5 M; parameters: scale not given: the % may be the effect or the level left; outline: as §1
TK-10 = test: Growth inhibition of human TK10 cells assessed tumor cell growth at 10^-5 M; parameters: scale not given: the % may be the effect or the level left; outline: as §2
PC-3 [15] = test: Growth inhibition of human PC3 cells assessed tumor cell growth at 10^-5 M; parameters: scale not given: the % may be the effect or the level left; outline: as §1
MCF7 = test: Growth inhibition of human MCF7 cells assessed tumor cell growth at 10^-5 M; parameters: scale not given: the % may be the effect or the level left; outline: as §1
[16] = Growth inhibition of human Hs 578T cells assessed tumor cell growth at 10^-5 M; parameters: scale not given: the % may be the effect or the level left; outline: as §1
BT-549 [17] = test: Growth inhibition of human BT549 cells assessed tumor cell growth at 10^-5 M; parameters: scale not given: the % may be the effect or the level left; outline: as §1
MDA-MB-468 = test: Growth inhibition of human MDA-MB-468 cells assessed tumor cell growth at 10^-5 M; parameters: scale not given: the % may be the effect or the level left; outline: as §1
CCRF-CEM [18] = test: Growth inhibition of human CCRF-CEM cells
HL-60(TB) [19] = test: Growth inhibition of human HL-60(TB) cells
K562 = test: Growth inhibition of human K562 cells
MOLT-4 = test: Growth inhibition of human MOLT4 cells
A549 = test: Growth inhibition of human A549 cells
NCI-H226 [20] = test: Growth inhibition of human NCI-H226 cells
NCI-H23 = test: Growth inhibition of human NCI-H23 cells
[21] = read-out: LC50 (the source's name)

CC1=NN(c2cccc(Cl)c2)C(=O)/C1=C\c1c(O)ccc2ccccc12
GI50 (HCT-116): > 100 µM
CC50 (HCT-116; [21]): > 100 µM
GI50 (HT-29): > 100 µM
CC50 (HT-29; [21]): > 100 µM
GI50 (SF-268): 97.7 µM
CC50 (SF-268; [21]): > 100 µM
GI50 (U-251 [1]): 40.7 µM
CC50 (U-251 [1]; [21]): > 100 µM
GI50 (Malme-3M): 29.5 µM
CC50 (Malme-3M; [21]): > 100 µM
GI50 (M14): > 100 µM
CC50 (M14; [21]): > 100 µM
GI50 (MDA-MB-435): > 100 µM
CC50 (MDA-MB-435; [21]): > 100 µM
GI50 (SK-MEL-2): 21.8 µM
CC50 (SK-MEL-2; [21]): > 100 µM
GI50 (UACC-62): 39.8 µM
CC50 (UACC-62; [21]): > 100 µM
GI50 (OVCAR-5 [2]): > 100 µM
CC50 (OVCAR-5 [2]; [21]): > 100 µM
GI50 (SK-OV-3): 26.3 µM
CC50 (SK-OV-3; [21]): > 100 µM
GI50 (786-0): 21.3 µM
CC50 (786-0; [21]): > 100 µM
GI50 (A498 [3]): > 100 µM
CC50 (A498 [3]; [21]): > 100 µM
GI50 (ACHN [4]): 16.9 µM
CC50 (ACHN [4]; [21]): > 100 µM
GI50 (UO-31): > 100 µM
CC50 (UO-31; [21]): > 100 µM
GI50 (PC-3 [5]): > 100 µM
CC50 (PC-3 [5]; [21]): > 100 µM
GI50 (DU-145): 70.7 µM
CC50 (DU-145; [21]): > 100 µM
GI50 (BT-549 [6]): 27.5 µM
CC50 (BT-549 [6]; [21]): > 100 µM
GI50 (T47D): > 100 µM
CC50 (T47D; [21]): > 100 µM
Activity (CCRF-CEM [7]): 36.33%
Activity (HL-60(TB) [8]): 104.49%
Activity [9]: 96.44%
Activity (HOP-62): -64.07%
Activity (HOP-92): -2.07%
Activity (NCI-H226 [10]): 1.04%
Activity (NCI-H322M): 84.08%
Activity (NCI-H522): -11.28%
Activity (COLO 205): -80.64%
Activity (HCT-15): 49.94%
Activity (SF-539): 72.26%
Activity (SNB-75): 10.3%
Activity (U-251 [11]): -10.7%
Activity (SK-MEL-5): -82.5%
Activity (UACC-257): 79.99%
Activity (OVCAR-3): 63.18%
Activity (OVCAR-4): -66.84%
Activity (OVCAR-5 [12]): 16.91%
Activity (OVCAR-8): 22.34%
Activity (A498 [13]): 107.38%
Activity (ACHN [14]): -36.07%
Activity (TK-10): 17.23%
Activity (PC-3 [15]): 33.03%
Activity (MCF7): 3.07%
Activity [16]: 82.15%
Activity (BT-549 [17]): 90.21%
Activity (MDA-MB-468): 34.53%
GI50 (CCRF-CEM [18]): 97.7 µM
CC50 (CCRF-CEM [18]; [21]): > 100 µM
GI50 (HL-60(TB) [19]): > 100 µM
CC50 (HL-60(TB) [19]; [21]): > 100 µM
GI50 (K562): 44.6 µM
CC50 (K562; [21]): > 100 µM
GI50 (MOLT-4): > 100 µM
LC50 (MOLT-4): > 100 µM
GI50 (A549): > 100 µM
CC50 (A549; [21]): > 100 µM
GI50 (NCI-H226 [20]): 47.8 µM
CC50 (NCI-H226 [20]; [21]): > 100 µM
GI50 (NCI-H23): > 100 µM
LC50 (concentration killing 50% of cells) (NCI-H23): > 100 µM
